Test results published in ChEMBL document CHEMBL3853316 (J Med Chem, 2016).

Legend:
[1] = Half life in human liver microsomes; type: ADME
[2] = Oral bioavailability in dog at 1 mg/kg; type: ADME, organism-based, Canis lupus familiaris; conditions: in vivo
How it was run: (§1)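 Dogs (n = 3) were dosed at 0.2 mg/kg iv and 1.0 mg/kg po for pharmacokinetic parameters.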

[3] = Half life in dog liver microsomes; type: ADME, Canis lupus familiaris
[4] = Volume of distribution at steady state in dog at 0.2 mg/kg, iv and 1 mg/kg, po; type: ADME, organism-based, Canis lupus familiaris; conditions: in vivo, read-out: Vdss; how it was run: as §1
[5] = Clearance in dog at 0.2 mg/kg, iv and 1 mg/kg, po; type: ADME, organism-based, Canis lupus familiaris; conditions: in vivo; how it was run: as §1
[6] = Half life in rat liver microsomes; type: ADME
[7] = Half life in dog at 0.2 mg/kg, iv and 1 mg/kg, po; type: ADME, organism-based, Canis lupus familiaris; conditions: in vivo; how it was run: as §1
[8] = Dissociation constant, pKa of the compound in methanol/water by spectrophotometric titration method; type: physicochemical

Row | SMILES | half-life [1] [min] | bioavailability [2] [%] | half-life [3] [min] | Vd [4] [L/kg] | clearance [5] [mL/min/kg] | half-life [6] [min] | half-life [7] [min] | pKa [8]
1 | Cc1cc2ccc1[C@@H](C)COC(=O)Nc1ccc(S(=O)(=O)C3CC3)c(c1)CN(C)C(=O)[C@@H]2Nc1cc2ccnc(N)c2cc1F | 95 | < 1 | 7 | 4 | 11 | 10 | 360 | 
2 | Cc1cc2ccc1[C@@H](C)COC(=O)Nc1ccc(S(=O)(=O)C3CC3)c(c1)CN(C)C(=O)[C@@H]2Nc1ccc2c(N)ncc(F)c2c1 | 45 | 40 | 26 | 5 | 8 | 1.9 | 480 | 7.1
3 | Cc1cc2ccc1[C@@H](C)COC(=O)Nc1ccc(S(=O)(=O)C3CC3)c(c1)CN(C)C(=O)[C@@H]2Nc1cc(F)c2c(N)nccc2c1 | 120 | 24 | 39 | 8 | 13 | 3.3 | 480 | 8
4 | Cc1cc2ccc1[C@@H](C)COC(=O)Nc1ccc(OC(F)(F)F)c(c1)CN(C)C(=O)[C@@H]2Nc1ccc2c(N)nccc2c1 | 130 | 22 | 140 |  |  | 37 |  | 
5 | Cc1cc2ccc1[C@@H](C)COC(=O)Nc1ccc(S(=O)(=O)C3CC3)c(c1)CN(C)C(=O)[C@@H]2Nc1ccc2c(N)nccc2c1 | > 120 | 1 | 110 |  |  | 12 |  | 8.7
